Test results published in ChEMBL document CHEMBL5230149, “Discovery of novel ketoxime ether derivatives with potent FXR agonistic activity, oral effectiveness and high liver/blood ratio” (Bioorg Med Chem, 2021).
Active and inactive are the calls of the source. The calls are words filed in the database; no cut-off is given here.

Key:
Bile acid receptor = target: T1, Bile acid receptor (Homo sapiens, UniProt Q96RI1); experiment: Agonist activity at human FXR expressed in human Huh-7 cells co-transfected with FXRE-Luc reporter plasmid assessed as receptor transactivation incubated for 16 hrs by luciferase reporter gene assay; format: cell-based
T1 sequence (Q96RI1 whole entry): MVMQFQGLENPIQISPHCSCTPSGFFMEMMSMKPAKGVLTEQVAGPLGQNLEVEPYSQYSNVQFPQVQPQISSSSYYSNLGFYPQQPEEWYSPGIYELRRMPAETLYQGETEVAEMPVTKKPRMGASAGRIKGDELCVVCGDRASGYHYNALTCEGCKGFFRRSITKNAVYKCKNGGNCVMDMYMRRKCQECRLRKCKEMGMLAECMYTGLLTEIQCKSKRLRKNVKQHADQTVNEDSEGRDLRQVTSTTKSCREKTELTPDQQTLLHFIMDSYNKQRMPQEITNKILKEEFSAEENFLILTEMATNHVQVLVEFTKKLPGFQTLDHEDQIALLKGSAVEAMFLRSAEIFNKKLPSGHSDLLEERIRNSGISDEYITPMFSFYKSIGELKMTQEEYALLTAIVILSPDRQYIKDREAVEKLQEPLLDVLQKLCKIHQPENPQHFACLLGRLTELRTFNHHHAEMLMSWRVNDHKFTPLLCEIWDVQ

[1] = target: T2, Bile acid receptor (Mus musculus) (UniProt Q60641); experiment: In vivo agonist activity at FXR in C57BL/6J mouse assessed as downregulation of CYP8B1 mRNA expression in liver at 30 mg/kg, po measured after 6 hrs by qRT-PCR analysis; format: functional, organism-based
T2 sequence (whole entry): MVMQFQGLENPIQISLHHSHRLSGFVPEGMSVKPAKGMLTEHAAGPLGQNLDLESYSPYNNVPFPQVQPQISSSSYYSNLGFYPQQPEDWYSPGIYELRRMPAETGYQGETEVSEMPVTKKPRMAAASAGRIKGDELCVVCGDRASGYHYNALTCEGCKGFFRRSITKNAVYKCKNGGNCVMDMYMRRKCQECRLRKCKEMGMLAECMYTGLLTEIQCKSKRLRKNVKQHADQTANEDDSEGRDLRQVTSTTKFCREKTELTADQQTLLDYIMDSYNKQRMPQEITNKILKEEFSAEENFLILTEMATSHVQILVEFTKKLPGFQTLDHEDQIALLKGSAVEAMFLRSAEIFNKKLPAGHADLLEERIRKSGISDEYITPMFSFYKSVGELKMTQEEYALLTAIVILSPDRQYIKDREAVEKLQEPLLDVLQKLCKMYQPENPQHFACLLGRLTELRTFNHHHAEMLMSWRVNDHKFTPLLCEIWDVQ
Summary of the method: (§1)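 Male C57BL/6J mice (7–8 weeks) fasted 3 h, then given a single oral dose; vehicle 0.25% CMC-Na (wt/vol). Killed 6 h post-dose; liver snap-frozen, stored at -80 °C. TRIzol RNA extraction, qRT-PCR, normalised to GAPDH by ΔΔCt. Values given as fold of vehicle group, mean ± SEM, n = 6.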

[2] = target: T2, Bile acid receptor (Mus musculus); experiment: Agonist activity at FXR in C57BL/6J mouse hepatocytes assessed as upregulation of BSEP mRNA expression at 0.4 to 10 uM incubated for 24 hrs by qRT-PCR analysis; format: cell-based; conditions: Hepatocyte, filed as agonist, dose 0.4-10 µM
Summary of the method: (§2)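 Hepatocytes isolated from overnight-fasted male C57BL/6J mice (8–12 weeks), allowed 4 h to adhere, then given vehicle (0.5% DMSO) or compound at 0.4, 2 and 10 μM for 24 h. TRIzol RNA extraction, then qRT-PCR with GAPDH normalization by ΔΔCt. Values are expressed as fold over vehicle (mean ± S.E.M, n = 3).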

[3] = target: T2, Bile acid receptor (Mus musculus); experiment: Agonist activity at FXR in C57BL/6J mouse hepatocytes assessed as upregulation of SHP mRNA expression incubated for 24 hrs by qRT-PCR analysis; format: cell-based; conditions: Hepatocyte, filed as agonist, dose 0.4-10 µM; summary of the method: as §2
[4] = target: T2, Bile acid receptor (Mus musculus); experiment: In vivo agonist activity at FXR in C57BL/6J mouse assessed as downregulation of CYP7A1 mRNA expression in liver at 30 mg/kg, po measured after 6 hrs by qRT-PCR analysis; format: functional, organism-based; summary of the method: as §1

SMILES | EC50 (Bile acid receptor) [nM] | other results
COc1cc(/C(C)=N/OCc2cc(C)cc(C(=O)O)c2)ccc1OCc1c(-c2ccccc2OC(F)(F)F)noc1C1CC1 | > 1850 | 
C/C(=N\OCc1cccc(C(=O)O)c1)c1ccc(OCc2c(-c3c(Cl)cccc3Cl)noc2C2CC2)cc1Br | 37.2 | 
C/C(=N\OCc1cncc(C(=O)O)c1)c1ccc(OCc2c(-c3ccccc3OC(F)(F)F)noc2C2CC2)c(F)c1 | 728 | 
C/C(=N\OCc1cccc(C(=O)O)c1)c1ccc(OCc2c(-c3c(Cl)cccc3Cl)noc2C2CC2)c(Cl)c1 | 259 | 
CC[C@H]1[C@@H](O)[C@@H]2[C@H](CC[C@]3(C)[C@@H]([C@H](C)CCC(=O)O)CC[C@@H]23)[C@@]2(C)CC[C@@H](O)C[C@@H]12 |  | Activity [1]: Active; Activity [2]: Active; Activity [3]: Dose-Dependent Effect; Activity [4]: Active
C/C(=N\OCc1cc(C)cc(C(=O)O)c1)c1ccc(OCc2c(-c3ccccc3OC(F)(F)F)noc2C2CC2)c(C)c1 | 523 | 
C/C(=N\OCc1cncc(C(=O)O)c1)c1ccc(OCc2c(-c3ccccc3OC(F)(F)F)noc2C2CC2)c(C)c1 | 1830 | 
C/C(=N\OCc1cccc(C(=O)O)c1)c1ccc(OCc2c(-c3c(Cl)cccc3Cl)noc2C2CC2)cn1 | 234 | 
C/C(=N\OCc1cc(C(=O)O)ccc1C#N)c1ccc(OCc2c(-c3ccccc3OC(F)(F)F)noc2C2CC2)c(F)c1 | 347 | 
C/C(=N\OCc1cc(C)cc(C(=O)O)c1)c1ccc(OCc2c(-c3ccccc3OC(F)(F)F)noc2C2CC2)cc1Cl | 158 | 
C/C(=N\OCc1cc(C)cc(C(=O)O)c1)c1ccc(OCc2c(-c3ccccc3OC(F)(F)F)noc2C2CC2)c(F)c1 | 1340 | 
